In PubChem BioAssay:
Calls of active or inactive are those of the source.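 Rule for the calls, unless noted: active = potentiation averaged over duplicate wells exceeding buffer-only control mean by more than 3 SD; inactive = the rest.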

How the values were obtained:
[1] = nonspecific flux increase, KCNQ1-free cells – parental CHO cells, counter-screen for KCNQ1 potentiator project (AID 493006;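 active = duplicate-averaged activation above buffer control mean plus 5 SD of those controls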;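 for activation: fluorescence ratio of max minus min over baseline after K+ and Tl+ depolarization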); settings: parental CHO-K1 cells, FluxOR thallium flux, at 10 µM; stronger effect = higher value
In short: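 Assay system: parental CHO-K1 cells lacking KCNQ1, loaded with FluxOR thallium dye; timing: dye 90 min RT, compound 20 min RT; signal: kinetic thallium-flux fluorescence; repeats: duplicate wells per compound, percent values averaged; benchmarks: buffer and R-L3 controls; reagent: Potassium/thallium depolarization pulse; read-out: fluorescence change ratio scaled 0% buffer, 100% R-L3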

[2] = biological target: Potassium voltage-gated channel subfamily KQT member 1 (Homo sapiens) (UniProt P51787); assay: enhancement of KCNQ1 channel thallium flux – FluxOR thallium flux, CHO cells, duplicates, confirmation (AID 493007); settings: KCNQ1 cell line, FluxOR thallium flux fluorescence, at 10 µM; stronger effect = higher value, % of reference activator effect, buffer zero;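 for outcome: cells depolarized by a potassium plus thallium sulfate stimulus after compound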
Sequence of Potassium voltage-gated channel subfamily KQT member 1 (Homo sapiens) (P51787 whole entry, looked up): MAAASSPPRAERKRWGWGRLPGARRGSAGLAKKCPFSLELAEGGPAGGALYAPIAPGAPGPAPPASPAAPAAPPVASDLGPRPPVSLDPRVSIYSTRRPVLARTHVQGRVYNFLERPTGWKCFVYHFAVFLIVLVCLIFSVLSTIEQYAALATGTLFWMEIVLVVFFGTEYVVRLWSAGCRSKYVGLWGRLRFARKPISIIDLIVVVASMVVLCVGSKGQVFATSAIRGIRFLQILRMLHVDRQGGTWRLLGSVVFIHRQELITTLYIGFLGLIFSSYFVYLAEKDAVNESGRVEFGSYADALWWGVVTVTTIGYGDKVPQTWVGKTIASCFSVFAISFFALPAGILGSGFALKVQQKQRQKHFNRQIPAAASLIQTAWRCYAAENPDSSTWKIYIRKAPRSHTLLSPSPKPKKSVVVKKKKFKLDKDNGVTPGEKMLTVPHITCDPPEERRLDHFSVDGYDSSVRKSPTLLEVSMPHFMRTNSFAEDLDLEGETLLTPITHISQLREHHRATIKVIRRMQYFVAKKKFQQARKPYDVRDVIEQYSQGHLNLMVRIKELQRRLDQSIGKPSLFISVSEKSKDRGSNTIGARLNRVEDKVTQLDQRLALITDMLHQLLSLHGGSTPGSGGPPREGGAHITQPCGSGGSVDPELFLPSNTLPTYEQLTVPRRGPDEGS
In short: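 material = CHO cells stably expressing the KCNQ1 potassium channel | repeats = duplicate wells per compound | measure = percent activation between buffer and R-L3 responses | signal = FluxOR thallium-flux fluorescence, kinetic read | schedule = FluxOR dye loading 90 min, compound exposure 20 min, room temperature | control set = buffer and R-L3 controls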

[3] = biological target: Potassium voltage-gated channel subfamily KQT member 2 (Rattus norvegicus) (UniProt O88943); assay: KCNQ2 thallium flux enhancement – KCNQ2-CHO-K1 cells, selectivity assay for KCNQ1 potentiator project (AID 493009;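 active = mean duplicate potentiation above the buffer control mean plus 5 SD of buffer wells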;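 note: assay conditions were tuned for KCNQ1 rather than KCNQ2 modulators; signal is max minus min fluorescence divided by baseline after thallium stimulus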); settings: FluxOR thallium flux fluorescence, at 10 µM; stronger effect = higher value, scaled: buffer 0, activator control 100
Sequence of Potassium voltage-gated channel subfamily KQT member 2 (Rattus norvegicus) (O88943 whole entry, looked up): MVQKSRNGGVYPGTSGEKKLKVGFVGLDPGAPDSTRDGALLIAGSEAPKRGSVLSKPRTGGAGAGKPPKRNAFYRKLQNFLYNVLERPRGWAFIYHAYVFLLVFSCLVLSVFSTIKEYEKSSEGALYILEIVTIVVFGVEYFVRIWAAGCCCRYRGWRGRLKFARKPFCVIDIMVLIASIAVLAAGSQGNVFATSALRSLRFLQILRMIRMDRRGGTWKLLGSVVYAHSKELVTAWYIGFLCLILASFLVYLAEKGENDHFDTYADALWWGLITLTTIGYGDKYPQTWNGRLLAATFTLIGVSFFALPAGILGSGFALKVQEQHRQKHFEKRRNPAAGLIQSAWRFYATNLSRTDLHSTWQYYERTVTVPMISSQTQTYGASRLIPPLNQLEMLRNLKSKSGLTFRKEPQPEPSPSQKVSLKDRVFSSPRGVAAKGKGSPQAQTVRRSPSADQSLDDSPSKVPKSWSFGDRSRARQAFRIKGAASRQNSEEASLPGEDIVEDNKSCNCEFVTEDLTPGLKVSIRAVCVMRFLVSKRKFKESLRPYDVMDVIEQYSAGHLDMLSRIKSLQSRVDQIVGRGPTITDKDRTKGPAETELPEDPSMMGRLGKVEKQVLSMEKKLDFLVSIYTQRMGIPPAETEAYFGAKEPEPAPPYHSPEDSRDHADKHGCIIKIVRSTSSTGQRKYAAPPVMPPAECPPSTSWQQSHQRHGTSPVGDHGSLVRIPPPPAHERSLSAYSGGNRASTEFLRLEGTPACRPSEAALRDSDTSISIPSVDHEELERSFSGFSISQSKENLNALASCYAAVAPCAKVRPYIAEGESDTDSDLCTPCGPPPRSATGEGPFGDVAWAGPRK

[4] = biological target: Potassium voltage-gated channel subfamily KQT member 1 (Homo sapiens) (UniProt P51787); assay: KCNQ1 activators by electrophysiology – IonWorks patch clamp, KCNQ1-CHO cells, orthogonal assay for KCNQ1 potentiator project, confirmation (AID 493184;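 active = current rise at least 3 SD above the untreated control mean in each of two repeat wells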); settings: automated patch clamp current, at 10 µM; stronger effect = higher value
In short: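 Assay system – CHO cells carrying KCNQ1 · Medium – pH 7.4 external bath · Probe or stimulus – depolarizing pulse to +40 mV from -90 mV · Compound dosing – one dose, 10 µM final · Measured by – automated perforated-patch electrophysiology · Measure – % potentiation of steady-state current relative to pre-compound · Repeats – two replicates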

[5] = biological target: Potassium voltage-gated channel subfamily E member 1 (Homo sapiens) + Potassium voltage-gated channel subfamily KQT member 1 (Homo sapiens) (UniProt P15382+P51787); assay: KCNQ1-E1 channel activation – thallium flux, CHO-K1 KCNQ1/E1 cells, selectivity assay for KCNQ1 potentiator project, confirmation (AID 493186;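 active = mean duplicate activation above the buffer control mean plus 5 SD of those controls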); settings: FluxOR thallium flux, at 10 µM; stronger effect = higher value
Sequence of Potassium voltage-gated channel subfamily E member 1 (Homo sapiens) + Potassium voltage-gated channel subfamily KQT member 1 (Homo sapiens) (P51787 whole entry, looked up): as the sequence (P51787 whole entry, looked up) above
In short: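 Assay system: CHO-K1 cells with KCNQ1/E1 | Dosing: Single compound concentration per well | Incubation: Dye 90 min, compound 20 min, room temperature | Measured by: FluxOR Tl+ flux fluorescence, kinetic read | Controls: Buffer low control, R-L3 high control | Replicates: Duplicate wells per compound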

COc1c(Br)cc(/C=N/n2c(-c3ccccc3)n[nH]c2=S)c(O)c1Br
inactive: outcome [1] | outcome [2] | outcome [3] | outcome [4] | outcome [5]

Cc1ccc(C(=O)NC(=S)N2CCN(c3ccccc3F)CC2)cc1
inactive: outcome [1] | outcome [2] | outcome [3] | outcome [4] | outcome [5]

O=C(NC(=S)Nc1nc(-c2ccccc2)cs1)c1cccs1
active: potentiation [2] 38%
inactive: outcome [1] | outcome [3] | outcome [4] | outcome [5]

CCC1(CC)Cc2ccccc2-c2[nH]c(=S)[nH]c(=O)c21
inactive: outcome [1] | outcome [2] | outcome [3] | outcome [4] | outcome [5]

O=[N+]([O-])c1ccc(S(=O)(=O)CC(CN2CCCCC2)N2CCCCC2)cc1 (stereo unspecified)
inactive: outcome [1] | outcome [2] | outcome [3] | outcome [4] | outcome [5]

Cc1ccc(C2C(C#N)=C(N)OC3=C2C(=O)CC(C)(C)C3)s1 (stereo unspecified)
inactive: outcome [1] | outcome [2] | outcome [3] | outcome [4] | outcome [5]

Nc1nc(CCl)nc(Nc2ccc3ccccc3c2)n1
inactive: outcome [1] | outcome [2] | outcome [3] | outcome [4] | outcome [5]

COc1cc(NC(=S)N2CCC(C(O)(c3ccccc3)c3ccccc3)CC2)cc(OC)c1
active: potentiation [2] 20.5% | potentiation [3] 156%
inactive: outcome [1] | outcome [4] | outcome [5]

Cc1ccc(O)c(NC(=S)NC(=O)Cc2ccc(Cl)cc2)c1
inactive: outcome [1] | outcome [4] | outcome [5]
active: potentiation [2] 38% | potentiation [3] 154%

O=C(CSc1ccccn1)N1CCN(S(=O)(=O)c2ccc(Cl)cc2)CC1
inactive: outcome [1] | outcome [2] | outcome [3] | outcome [4] | outcome [5]

Cc1ccc(C)c(NC(=S)c2nc3ccccc3s2)c1
inactive: outcome [1] | outcome [4] | outcome [5]
active: potentiation [2] 104% | potentiation [3] 143%

CC(C)(C)c1ccc(-n2nc(C#N)c(Cl)cc2=O)cc1
inactive: outcome [1] | outcome [2] | outcome [3] | outcome [4] | outcome [5]

C#CCNc1cc(-c2ccccc2)nc2ncnn12
inactive: outcome [1] | outcome [2] | outcome [3] | outcome [4] | outcome [5]

Cc1nnnn1/C(=C\c1ccccc1)C(=O)OCC(=O)Nc1ccc(Cl)cc1F
inactive: outcome [1] | outcome [2] | outcome [3] | outcome [4] | outcome [5]

CN(Cc1ccccc1)C(=S)NC(=O)c1ccccc1
active: potentiation [2] 21.5% | potentiation [3] 157%
inactive: outcome [1] | outcome [4] | outcome [5]

CC(=O)/C(=N/Nc1ccc([N+](=O)[O-])cc1)N1CCCc2ccccc21
inactive: outcome [1] | outcome [2] | outcome [3] | outcome [4] | outcome [5]

S=c1[nH]nc(-c2ccco2)n1/N=C/c1ccc(Br)s1
inactive: outcome [1] | outcome [2] | outcome [3] | outcome [4] | outcome [5]

COc1ccccc1OCCCc1c(C)n[nH]c1C
inactive: outcome [1] | outcome [2] | outcome [3] | outcome [4] | outcome [5]

O=C(CC1(O)C(=O)N(Cc2ccccc2)c2ccccc21)c1ccncc1 (stereo unspecified)
inactive: outcome [1] | outcome [4] | outcome [5]
active: potentiation [2] 27.5% | potentiation [3] 146%

O=C(NNC(=S)NC(=O)c1ccc(Br)cc1)c1cccc([N+](=O)[O-])c1
inactive: outcome [1] | outcome [2] | outcome [3] | outcome [4] | outcome [5]

COCc1cc(C)nc(NCCO)c1C#N
inactive: outcome [1] | outcome [2] | outcome [3] | outcome [4] | outcome [5]

COc1cc(/C=N/Nc2nc(N3CCCC3)nc(N3CCCC3)n2)ccc1OCc1ccccc1F
inactive: outcome [1] | outcome [2] | outcome [3] | outcome [4] | outcome [5]

Clc1ccc(C2=Nn3c(nnc3-c3n[nH]c4c3CCC4)SC2)cc1Cl
inactive: outcome [1] | outcome [2] | outcome [3] | outcome [4] | outcome [5]

NC(=O)CN1C(=O)NC2(CCOc3ccccc32)C1=O (stereo unspecified)
inactive: outcome [1] | outcome [2] | outcome [3] | outcome [4] | outcome [5]

O=C(NC(=S)Nc1ccccc1N1CCCC1)c1ccc(-c2cccc([N+](=O)[O-])c2)o1
inactive: outcome [1] | outcome [2] | outcome [3] | outcome [4] | outcome [5]

Cc1cccc(N2CCN(C(=O)Cn3sc4nc(C)cc(C)c4c3=O)CC2C)c1 (stereo unspecified)
inactive: outcome [1] | outcome [2] | outcome [3] | outcome [4] | outcome [5]

CC(C)(C)c1ccc(CN2N=Nc3ccccc3S2(=O)=O)cc1
inactive: outcome [1] | outcome [2] | outcome [4]

CCCCNC(=O)CNC(=O)c1nn(-c2ccc(OC)cc2OC)c(=O)c2ccccc12
inactive: outcome [1] | outcome [2] | outcome [4]

Cc1ccc(NC(=O)Cn2nc(C)c3ccccc3c2=O)c(C)c1
inactive: outcome [1] | outcome [2] | outcome [4]

O=C(CSc1nc(-c2ccccc2)cs1)N1CCc2ccccc21
inactive: outcome [1] | outcome [2] | outcome [4]

CN(C)CCCNc1cc(-c2ccccc2)nc2cc(-c3cccc(F)c3)nn12
inactive: outcome [4]
active: activation [1] 180% | potentiation [2] 57%

Cc1ccc(Nc2c(-c3ccc(C)o3)nc3cnccn23)cc1
inactive: outcome [1] | outcome [2] | outcome [4]

CCOc1ccccc1NC1=C(Cl)C(=O)N(c2ccccc2)C1=O
inactive: outcome [1] | outcome [2] | outcome [4]

O=C(Nc1cccc(-c2nnc(-c3ccco3)o2)c1)c1ccccc1
inactive: outcome [1] | outcome [2] | outcome [4]

N=C1/C(=C\c2ccc(-c3cccc(Cl)c3)o2)C(=O)N=C2SC=C(c3ccccc3)N12
inactive: outcome [1] | outcome [4]
active: potentiation [2] 29%

Cc1cccc(N(CC(=O)NC2CCCC2)C(=O)c2csnn2)c1C
inactive: outcome [1] | outcome [2] | outcome [4]

CCOc1cc(S(=O)(=O)Nc2ccc(Cl)cn2)ccc1Cl
inactive: outcome [1] | outcome [2] | outcome [4]

COC(=O)c1sc(NC(=S)NC(=O)c2ccccc2)nc1C
inactive: outcome [1] | outcome [2] | outcome [3] | outcome [4] | outcome [5]

Cc1ccc(C)c(NC(=S)NNC(=O)c2csc(C(C)C)c2)c1
active: activation [1] 162% | potentiation [2] 55.5%
inactive: outcome [4]

Cc1cc(OC(=O)c2cc(Cl)ccc2Cl)c([N+](=O)[O-])c(=O)[nH]1
inactive: outcome [1] | outcome [2] | outcome [4]

O=C(N1CCOCC1)N1CCC(n2nnc3ccccc32)CC1
inactive: outcome [1] | outcome [2] | outcome [4]

CCOC(=O)c1sc(NC(=O)c2ccccc2C(=O)O)c(C(=O)OCC)c1C
inactive: outcome [1] | outcome [2] | outcome [4]

COC(=O)c1cc(-c2cc(OC)ccc2OC)nc2c1c(=O)n(C)c(=O)n2Cc1ccccc1
inactive: outcome [1] | outcome [2] | outcome [4]

NC(=O)c1ccc(N2CCNC(=O)C2)c([N+](=O)[O-])c1
inactive: outcome [1] | outcome [2] | outcome [4]

O=C(CCSc1ccccc1)Nc1ccc(S(=O)(=O)Nc2ncccn2)cc1
inactive: outcome [1] | outcome [2] | outcome [4]

C/C(=N\OCC(=O)Nc1ccc(OC(F)(F)F)cc1)c1ccc2c(c1)OCCO2
inactive: outcome [1] | outcome [2] | outcome [4]

CSc1cccc(NC(=O)CN2C(=O)c3ccccc3S2(=O)=O)c1
inactive: outcome [1] | outcome [2] | outcome [4]

O=C(NC(=S)Nc1ccc(Br)cn1)c1cccs1
inactive: outcome [1] | outcome [2] | outcome [4]

CCc1ccc(C2c3[nH]c4ccccc4c3CCN2C(=O)CN2CCN(CC)CC2)cc1 (stereo unspecified)
inactive: outcome [1] | outcome [2] | outcome [4]

O=C(c1ccc(COc2c(F)c(F)cc(F)c2F)o1)N1CCN(c2ccc(Cl)cc2)CC1
inactive: outcome [1] | outcome [2] | outcome [4]

O=[N+]([O-])c1ccc(C(O)C(CO)NC(=S)Nc2ccccc2)cc1 (stereo unspecified)
inactive: outcome [1] | outcome [2] | outcome [4]

COC(=O)C1CCN(C(=O)Nc2ccc(OC)cc2)CC1
active: activation [1] 144% | potentiation [2] 33%
inactive: outcome [4]

COc1cccc(NC(=O)CSCc2cc(=O)n3ccsc3n2)c1
inactive: outcome [1] | outcome [2] | outcome [4]

Cc1cccc(-n2c(=S)[nH]c3c(oc4ccccc43)c2=O)c1
active: activation [1] 139%
inactive: outcome [2] | outcome [4]

Cn1c(N/N=C/c2cccs2)cc(=O)n(C)c1=O
inactive: outcome [1] | outcome [2] | outcome [4]

Cc1ccc(-n2c(-c3ccc(Cl)cc3)n[nH]c2=S)c(C)c1
inactive: outcome [1] | outcome [2] | outcome [4]

CCCn1c(SCC(=O)Nc2cccc(NC(C)=O)c2)nnc1C(C)C
inactive: outcome [1] | outcome [2] | outcome [4]

Cc1cc(N2CCOCC2)nc(SCC(=O)c2ccc(Cl)cc2)n1
inactive: outcome [1] | outcome [2] | outcome [4]

CC1CN(C(=O)C2CC(=O)N(c3ccc(Cl)cc3)C2)CC(C)O1 (stereo unspecified)
inactive: outcome [1] | outcome [2] | outcome [4]

Cc1cccc(NC(=S)c2nc3ccccc3s2)c1
inactive: outcome [1] | outcome [4] | outcome [5]
active: potentiation [2] 146% | potentiation [3] 219%
